Source: PubChem BioAssay
MBD2 DNA inh = blocks human MBD2 binding to methylated DNA | Q9UBB5 | TR-FRET, MBD2 binding to methylated oligonucleotide | inhibition, % at 4.4 µM | hit rate 0.31% among 370,000 | AID 686964; in the data active = inhibition above about 13%
ABHD5-PLIN5 inh = inhibitors of human ABHD5-perilipin-5 interaction; Q00G26+Q8WTS1; Split G. princeps luciferase complementation, luminescence, 4 h; inhibition, % at 4 µM; hit rate 0.78% among 360,000; AID 602281;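 active = inhibition above the mean inhibition across every tested compound plus 3 SD, cut at about 22% in these data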
UHRF1 binding = human UHRF1 methylated DNA binding inhibitors | Q96T88 | UHRF1 binding to methylated oligo, TR-FRET | inhibition, % at 4.4 µM | hit rate 0.75% among 370,000 | AID 687016; in the data active = inhibition above about 21%;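 note: UHRF1 SRA domain binding a hemimethylated CpG hairpin DNA probe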
Arrestin-AP2 inh = human beta-arrestin and AP2 interaction inhibition. FITC-arrestin peptide / GST-AP2 beads, flow cytometry; AP2 beta2 appendage carries R879A mutation. inhibition, % at 10 µM. hit rate 0.31% among 340,000. AID 504490;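 active = inhibition above a set limit, near 3 SD of compounds lacking own fluorescence, cut at about 54% in these data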
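test system = AP2 appendage R879A on GSH beads | buffer or medium = PBS plus Tween 20 (0.05%) and BSA (0.1%) | incubation = 12 min plus 1 h, RT | detection = bead flow cytometry, FITC channel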
Rin1 Abl inh = inhibitors of human Rin1-Abl protein interaction; TR-FRET Rin1/Abl binding, biochemical; inhibition, % at 7.35 µM; hit rate 0.4% among 360,000; AID 588664; in the data active = inhibition above about 5%, passing the limit was not always enough
Beta2AR agonist = activates human beta-2 adrenergic receptor causing internalization; P07550; Am2.2-beta2AR cells, FAP receptor internalization, flow cytometry; response, % (test concentration not listed); hit rate 0.43% among 340,000; AID 504454;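 active = response above a set limit, near 3 SD of response in nonfluorescent compounds, cut at about 42% in these data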
ABHD5-PLIN5 conf = confirmation of human ABHD5-PLIN5 interaction inhibitors. hit rate 67% among 2,200. inhibition, % at 4 µM. AID 651612. shares compounds with ABHD5-PLIN5 inh. biochemical ABHD5-PLIN5 interaction, luminescence; in the data active = inhibition above about 23%
HNF4 split-luc = HNF4 split-luciferase signal hit, counter-screen | shares compounds with ABHD5-PLIN5 inh | HNF4 dimerization, luminescence, biochemical | inhibition, % at 4 µM | hit rate 77% among 2,200 | AID 651674;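 active = mean inhibition across replicate wells exceeding the computed hit threshold, cut at about 13% in these data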;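 note: light from luciferase halves that rejoin when HNF4 fusion proteins dimerize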
Target sequence (P41235 whole entry, looked up, the tested form may be a part): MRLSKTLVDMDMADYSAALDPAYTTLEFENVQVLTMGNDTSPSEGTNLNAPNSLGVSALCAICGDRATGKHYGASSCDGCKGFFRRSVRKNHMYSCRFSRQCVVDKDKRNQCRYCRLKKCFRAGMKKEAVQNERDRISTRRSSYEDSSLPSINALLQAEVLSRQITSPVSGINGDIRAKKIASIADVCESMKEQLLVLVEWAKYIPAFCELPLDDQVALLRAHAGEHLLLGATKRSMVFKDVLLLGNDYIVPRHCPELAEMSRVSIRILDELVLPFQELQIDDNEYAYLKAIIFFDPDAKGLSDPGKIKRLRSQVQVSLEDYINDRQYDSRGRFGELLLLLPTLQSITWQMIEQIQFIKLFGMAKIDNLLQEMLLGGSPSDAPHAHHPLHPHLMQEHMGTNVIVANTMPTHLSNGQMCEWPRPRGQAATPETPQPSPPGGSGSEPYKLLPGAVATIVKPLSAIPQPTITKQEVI
Numbers stand for hits; 0 = inactive; - = no result given. Shown are actives, neighbours in structure and some others; about 2.5% of the full set was active somewhere.

SMILES	MBD2 DNA inh	ABHD5-PLIN5 inh	UHRF1 binding	Arrestin-AP2 inh	Rin1 Abl inh	Beta2AR agonist	ABHD5-PLIN5 conf	HNF4 split-luc
CCOC(=O)C1CCCN(C(=O)c2cc(-c3ccncc3)nc3ccccc23)C1 (stereo not drawn)	0	0	0	0	0	0	-	-
COc1ccc(C2CCC3(CCC(=O)N3CCO)CC2)cc1 (stereo not drawn)	0	-	0	-	-	-	-	-
Cc1cc(SCC(=O)NC(=O)NCc2ccco2)nc2c(C)cccc12	0	40.1	0	0	0	0	27.2	38.4
COc1ccc(C=C2CS(=O)(=O)CC(=Cc3ccc(OC)cc3)C2=O)cc1	0	94	0	-	0	-	103	105
Clc1ccc(-c2nnc3n2N=C(c2ccc(-c4ccccc4)cc2)CS3)cc1	0	-	0	-	-	-	-	-
COc1ccc(S[C@]2(C(=O)N3CCCC3)CC(=O)N(C(=O)/C=C/c3ccccc3)[C@@H]2c2ccc(OC)cc2)cc1	0	-	0	-	-	-	-	-
COc1ccc(C(=O)/C=C/c2ccccc2)c(O)c1	0	30	0	0	0	0	66	47
O=C(c1cccnc1)N1CCN(Cc2cccc(Br)c2)CC1	0	23.8	0	0	0	0	0	0
CC(C)C(NC(=O)[C@H](Cc1ccccc1)NC(=O)OCc1ccccc1)P(=O)(O)OC(Cc1ccccc1)C(=O)O (stereo partly drawn)	0	-	0	-	-	-	-	-
CC(C)(C)OC(=O)N1CCC(CNC(=O)c2cccs2)CC1	0	0	0	0	0	0	-	-
CCCCOCCCNC(=O)C[C@H]1C[C@@]2(C(=O)OC)C(=C[C@H](C(C)(C)C)O[C@@H]2C)N(Cc2ccco2)C1=O	0	-	0	-	-	-	-	-
O=C(c1ccc(Cl)cc1)C(CN1CCCC1)c1ccccc1 (stereo not drawn)	0	48.0	0	0	0	0	53.0	102.6
C=C(C)Cc1c(C)nc(-c2ccccc2)[nH]c1=O	0	0	0	0	0	0	-	-
COCCCNC(=O)C[C@H]1C[C@@]2(C(=O)OC)C(=C[C@H](C(C)(C)C)O[C@@H]2C)N(Cc2cccc3ccccc23)C1=O	0	-	0	-	-	-	-	-
CN1CCN(C2=Cc3ccc(Cl)cc3Sc3ccc(F)cc32)CC1	0	28.7	0	0	0	0	0	0
Cc1cc(-c2nn(-c3ccccc3F)cc2CN2CCN(c3ccncc3)CC2)c(C)s1	0	28	0	0	0	0	0	0
CC(C)(C)NC(=O)C(c1ccc(C#N)cc1)n1c(=O)c(-c2ccco2)nc2ccccc21 (stereo not drawn)	0	75	0	-	-	-	77	26
CCOC(=O)N1CCN(C(=O)C[C@@H]2C[C@@]3(C(=O)OCC)CCC=C3N(Cc3ccc(Cl)cc3Cl)C2=O)CC1	0	26	0	-	-	-	35	0
COc1ccc(C(C(=O)NC(C)(C)C)n2c(=O)c(-c3ccco3)nc3ccccc32)cc1 (stereo not drawn)	0	73	0	-	-	-	63	26
Cc1cccc(C)c1NC(=O)C(c1ccc(-c2ccccc2)cc1)n1c(=O)c(-c2ccco2)nc2ccccc21 (stereo not drawn)	0	90	0	-	-	-	96	27
CCn1c(=O)c([N+](=O)[O-])c(Cl)c2ccccc21	-	41	-	0	0	77	71	95
Oc1ccc(CNc2cccnc2)c2cccnc12	0	-	0	-	-	-	-	-
CN1CCN(CCCN2c3ccccc3Sc3ccc(Cl)cc32)CC1	0	0	0	0	0	0	-	-
COc1ccc(Cn2cc(COC(=O)NCC(C)C)nn2)cc1	0	-	0	-	-	-	-	-
C/C(=N/NC(=O)c1cccnc1)c1cccc(O)c1	0	-	0	-	-	-	-	-
O=C(N[C@@H]1C[C@@H]2O[C@@H](CO)CC[C@@H]2O[C@@H]1CCc1ccc(-c2ccccc2)cc1)c1cnccn1	0	-	0	-	-	-	-	-
Cc1cc(C(=O)O[C@H]2CCC[C@]3(C(=O)N(Cc4ccccc4)c4ccccc43)[C@H]2NC(=O)CCc2ccccc2)no1	0	-	0	-	-	-	-	-
CC1CN(c2cc(=O)n(-c3ccccc3)c(=O)[nH]2)CC(C)O1 (stereo not drawn)	0	36	0	0	0	0	0	0
